Screening results from PubChem BioAssay.
NPY Y2 blocker – antagonists of human neuropeptide Y receptor Y2; 140,000 tested, 0.99% active; inhibition, % at 2.7 µM; NPY-Y2 expressing cells, antagonist mode; AID 793; P49146; in the data active means inhibition above about 17%;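 further: 0% = vehicle with agonist challenge and 100% = reference antagonist with challenge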
NPY2 pot ag – potentiators or agonists of human neuropeptide Y receptor Y2; P49146; cells expressing NPY-Y2, potentiator/agonist read-out; activation, % at 3.6 µM; 220,000 tested, 0.45% active; AID 1359; in the data active means activation above about 27%;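 further: cells stimulated with NPY near EC25 plus isoproterenol at EC100; 0% = vehicle plus submaximal agonist and 100% = vehicle plus saturating agonist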
NPY1 pot ag – potentiators or agonists of human neuropeptide Y receptor Y1 | activation, % at 3.6 µM | P25929 | 220,000 tested, 0.37% active | AID 1304 | NPY-Y1 expressing cells, potentiator/agonist activation; in the data active means activation above about 33%, passing the limit was not always enough;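 further: cells stimulated with NPY at EC10 then isoproterenol at EC100; 0% = low agonist plus stimulus and 100% = saturating agonist plus stimulus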
Target sequence (P25929 whole entry, looked up): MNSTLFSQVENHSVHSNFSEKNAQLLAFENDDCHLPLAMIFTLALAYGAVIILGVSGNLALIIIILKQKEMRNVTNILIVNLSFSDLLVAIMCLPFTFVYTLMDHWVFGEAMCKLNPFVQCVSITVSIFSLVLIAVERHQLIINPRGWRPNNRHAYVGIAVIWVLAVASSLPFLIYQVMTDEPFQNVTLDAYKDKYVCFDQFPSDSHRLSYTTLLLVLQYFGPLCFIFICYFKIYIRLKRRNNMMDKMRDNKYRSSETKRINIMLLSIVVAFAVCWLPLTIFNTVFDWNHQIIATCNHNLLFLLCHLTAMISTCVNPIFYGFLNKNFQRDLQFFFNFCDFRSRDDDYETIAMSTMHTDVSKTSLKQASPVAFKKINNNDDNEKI
NPY Y1 blocker – antagonists of human neuropeptide Y receptor Y1; P25929; HEK293-CNG Y1 cells, membrane potential fluorescence; NPY at EC95, then isoproterenol; inhibition, % at 3.6 µM; 200,000 tested, 1% active;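 active means inhibition above the campaign mean inhibition of all tested compounds plus 3 SD, cut at about 20% in these data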;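 further: 0% = DMSO wells given NPY plus isoproterenol and 100% = isoproterenol alone without NPY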
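Material: HEK293 Y1/CNG channel cell line | Also added: NPY (25 nM), isoproterenol (1 µM), Ro 20-1724 (25 µM) | Compound: One concentration, 3.6 µM, in 0.4% DMSO | Schedule: 3 h dye uptake, 1 h room-temperature compound, 45 min post-isoproterenol | Signal: Membrane-potential fluorescent dye readout | Read-out: % inhibition of NPY effect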
NPY-Y1 antag ct – antagonizes human NPY-Y1, counter-screen to NPY-Y2 antagonists; shares compounds with NPY Y2 blocker; cell-based NPY-Y1 antagonism counterscreen; inhibition, % at 3.6 µM; 710 tested, 19% active;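 further: cells challenged with NPY then isoproterenol with cAMP sensed through a CNG channel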
NPY2 antag conf – confirmation of human neuropeptide Y receptor Y2 antagonists | shares compounds with NPY Y2 blocker | HEK293 NPY-Y2 CNG channel, membrane potential fluorescence | inhibition, % at 2.8 µM | 710 tested, 32% active | AID 1257;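 active means mean inhibition of triplicate wells above the hit cutoff set in the primary screen, cut at about 17% in these data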;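 further: 0% = DMSO with NPY challenge and 100% = BIIE0246 high control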
NPY1 antag conf – confirmation of human neuropeptide Y receptor Y1 antagonists; shares compounds with NPY Y1 blocker; HEK293-CNG NPY-Y1, membrane potential fluorescence, cAMP; NPY challenge against isoproterenol-raised cAMP; inhibition, % at 3.6 µM; 1,200 tested, 21% active; AID 1254;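 further: 0% = vehicle with agonist plus stimulus and 100% = stimulus alone without agonist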
NPY2 antag ctr – human NPY-Y2 antagonism in NPY-Y1 counter-screen; shares compounds with NPY Y1 blocker; HEK293 NPY-Y2 CNG membrane potential fluorescence; cells given NPY, then isoproterenol; inhibition, % at 3.6 µM; 1,200 tested, 28% active; in the data active means inhibition above about 17%;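 further: 0% = DMSO with agonist challenge and 100% = reference antagonist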
The depositor's hits bear a star; x = no result given. Compounds with a hit are over-represented: about 1.8% of the library has one in this group of screens. Unless noted, no stated cut-off is given here; in the data, active means inhibition above about 20%; inactive means the rest.

SMILES | NPY Y2 blocker | NPY2 pot ag | NPY1 pot ag | NPY Y1 blocker | NPY1 antag conf | NPY2 antag ctr | others
CCOC(=O)c1c(C)n(Cc2ccco2)c2ccc(O)cc12 | 3 | -4 | -4 | 2 | x | x
N#Cc1ccccc1Cn1cc(C(=O)c2ccco2)c2ccccc21 | 17* | 1 | -51 | 16 | x | x | NPY-Y1 antag ct=6;NPY2 antag conf=5
COC(=O)[C@@H]1C[C@H]1[C@@H](NP(=O)(c1ccccc1)c1ccccc1)c1ccccc1 | 4 | -11 | 4 | 6 | x | x
COc1cccc(NP(=O)(Oc2ccccc2)Oc2ccccc2)c1 | 5 | -5 | -4 | 22* | 6 | 8
COP(=O)(OC)C(Nc1ccccn1)c1ccccc1 (stereo unspecified) | 0 | 3 | -8 | 2 | x | x
Cc1ccsc1C(=O)C1CCCN(Cc2cccn2-c2ccccn2)C1 (stereo unspecified) | x | -35 | -36 | 29* | 21* | 24*
CC/C(=N\Nc1ccccc1)c1c(O)[nH]c(=O)[nH]c1=O | x | 10 | 16 | x | x | x
N#Cc1cc(F)c(N2CCNCC2)cc1Cl | 2 | -13 | -18 | 2 | x | x
NC1C2CN3CCN(C2)CC1(c1ccccc1)C3 (stereo unspecified) | x | -9 | 12 | x | x | x
O=P(Oc1ccccc1)(Oc1ccccc1)C(Nc1ccccc1)c1ccccc1 (stereo unspecified) | 28* | 1 | -6 | 6 | x | x | NPY-Y1 antag ct=27*;NPY2 antag conf=20*
COc1ccc2ccc(O)c(CN3CC=C(c4ccccc4)CC3)c2c1 | x | -19 | -26 | 23* | 15 | 24*
CCOc1cccc(C2NCc3ccccc3-n3cccc32)c1O (stereo unspecified) | 1 | -2 | 3 | 2 | x | x
COc1cccc(C(=O)C2CCCN(Cc3ccc4nonc4c3)C2)c1 (stereo unspecified) | x | -18 | -8 | 29* | 9 | 6
O=C(c1ccco1)c1cn(Cc2ccccc2)c2ccccc12 | 16 | -3 | -41 | 7 | x | x
O=C(c1ccco1)c1cn(Cc2ccccc2Cl)c2ccccc12 | 24* | -21 | -28 | 12 | x | x | NPY-Y1 antag ct=13;NPY2 antag conf=11
O=C(O)Cn1cc(/C=C2\C(=O)NC(=O)N(Cc3ccco3)C2=O)c2ccccc21 | x | 3 | -1 | -4 | x | x
N=C(N)c1c(O)n(C2CCCCC2)c(=O)n(C2CCCCC2)c1=O | 0 | 31* | 30 | -8 | x | x
CCOP(=S)(OCC)c1ccc(N(C)C)cc1 | 17* | -15 | -7 | 15 | x | x | NPY-Y1 antag ct=17;NPY2 antag conf=7
CN(CC1COc2ccccc2O1)c1nc(-c2cccnc2)nc2ccccc12 (stereo unspecified) | 14 | -26 | -9 | 22* | 11 | 14
O=C(CN1CC(c2ccccc2)CC1=O)NCc1ccc(F)cc1 (stereo unspecified) | 2 | 4 | -13 | 0 | x | x
CC1CCC(C(C)C)C(OC(=O)COC(=O)c2ccccc2N)C1 (stereo unspecified) | 18* | -17 | -34 | 18 | x | x | NPY-Y1 antag ct=9;NPY2 antag conf=14
CN1CC(C(=O)c2ccc(Cl)cc2)C(c2ccc(N(C)C)cc2)C1 (stereo unspecified) | x | 6 | 19 | 6 | x | x
CCC(=NCCC(c1ccccc1)c1ccccc1)c1c(O)[nH]c(=O)[nH]c1=O | 35* | -7 | -22 | 7 | x | x | NPY-Y1 antag ct=40*;NPY2 antag conf=67*
C=CCn1c(O)c(C=NCCN(C)C)c(=O)[nH]c1=O | 2 | 17 | 12 | 4 | x | x
CC(NCc1ccc(Cl)cc1)C(O)c1ccccc1 (stereo unspecified) | 7 | -15 | -10 | 9 | x | x
CCOc1cc(C2NCc3ccccc3-n3cccc32)ccc1O (stereo unspecified) | 8 | 0 | -16 | 22* | 8 | 6
O=c1[nH]c(=O)n(-c2cccc3ccccc23)c(O)c1/C=N/N1CCCCC1c1cccnc1 (stereo unspecified) | 10 | -2 | -8 | 25* | 3 | 4
CCOc1ccc(Cc2c(O)[nH]c(=O)[nH]c2=O)cc1 | -1 | 6 | 7 | -1 | x | x
Cc1ccccc1C(O)(Cc1ccccc1)C1CN2CCC1CC2 (stereo unspecified) | 11 | -7 | -26 | 21* | 5 | 9
